Laboratory results from ChEMBL document CHEMBL4622968, “Discovery of [1,2,4]triazolo[4,3-a]pyridines as potent Smoothened inhibitors targeting the Hedgehog pathway with improved antitumor activity in vivo” (Bioorg Med Chem, 2020).
pIC50: −log10 of the molar value. The source made the active and inactive calls. No cut-off for these calls is given here.

What was measured:
[1] = tested on: MDA-MB-468; test: Induction of cell cycle arrest in human MDA-MB-468 cells assessed as cell accumulation at S phase at 14 uM incubated for 48 hrs by propidium iodide staining-based flow cytometric analysis (reference value: 34.20 %); type: functional
Summary of the method: (§1)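 Cells were seeded at 1.2×10^5 per well and treated for 48 h (MDA-MB-468: 14, 28, 56 μM). Cells were fixed in 75% ethanol at −20 °C overnight, stained with PI and analysed by flow cytometry. Mean ± S.D. of three independent experiments versus DMSO.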

[2] = species: Mus musculus; test: Inhibition of SAG-induced hedgehog pathway in mouse NIH/3T3 cells assessed as inhibition of Smo localization to primary cilia pretreated with SAG for 6 hrs followed by incubating for 24 hrs by confocal laser-scanning microscopy; type: cell-based
Summary of the method: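 NIH3T3 cells in DMEM + 10% FBS were seeded at 2×10^4 per well on chamber slides for 24 h. They were stimulated with SAG (200 nM) for 6 h, then exposed to compound for 24 h. Cells were fixed in 4% paraformaldehyde and permeabilized with 0.1% Triton. Acetylated α-tubulin and Smo were immunostained and imaged by confocal microscopy.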

[3] = tested on: MDA-MB-231; test: Antiproliferation activity against human MDA-MB-231 cells assessed as reduction in cell viability incubated for 72 hrs measured after 4 hrs by MTT assay; type: functional, cell-based
Summary of the method: (§2)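 MTT assay. Cells were plated overnight and exposed to a range of concentrations for 72 h. MTT was then added for 4 h and absorbance read at 570 nm. Inhibition% = [(control − compound)/(control − blank)] × 100. IC50 was fitted from the curves. Mean ± S.D. of 3–5 separate experiments. RPMI 1640 + 10% FBS; MCF10A in DMEM/F12 with 5% horse serum, EGF, hydrocortisone, insulin and cholera toxin.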

[4] = tested on: MDA-MB-231; test: Induction of apoptosis in human MDA-MB-231 cells assessed as increase in Bax protein expression level incubated for 1 hr by Western blot analysis; type: functional, cell-based
[5] = tested on: T47D; test: Antiproliferation activity against human T47D cells assessed as reduction in cell viability incubated for 72 hr by MTT assay; type: functional, cell-based; summary of the method: as §2
[6] = Toxicity in BALB/c mouse xenografted with human MDA-MB-468 cells assessed as body weight at 80 to 100 mg/kg, ig measured every day for 21 day; type: organism-based; conditions: in vivo, po, 504 h
Summary of the method: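 Female BALB/c nude mice, 6–8 weeks, given 1.0×10^7 MDA-MB-468 cells s.c. in right posterior flank; at 100 mm3 tumours, randomized into groups of five. Daily gavage at 80 or 100 mg/kg in saline with 0.1% Tween 80, or vehicle alone; body weight recorded daily, tumour volume every 2 days; sacrificed day 21.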

[7] = tested on: MDA-MB-468; test: Induction of cell cycle arrest in human MDA-MB-468 cells assessed as cell accumulation at G0/G1 phase at 14 uM incubated for 48 hrs by propidium iodide staining-based flow cytometric analysis (reference value: 38.94 %); type: functional; summary of the method: as §1
[8] = tested on: MDA-MB-231; test: Induction of apoptosis in human MDA-MB-231 cells assessed as decrease in Bcl2 protein expression level incubated for 1 hr by Western blot analysis; type: functional, cell-based
[9] = tested on: MDA-MB-468; test: Induction of apoptosis in human MDA-MB-468 cells assessed as late apoptotic cells at 56 uM incubated for 48 hrs by annexin-V-FITC staining based flow cytometric method (reference value: 0.99 %); type: functional
[10] = tested on: MDA-MB-468; test: Induction of apoptosis in human MDA-MB-468 cells assessed as increase in Bax protein expression level incubated for 1 hr by Western blot analysis; type: functional, cell-based
[11] = tested on: HeLa; test: Antiproliferation activity against human HeLa cells assessed as reduction in cell viability incubated for 72 hrs by MTT assay; type: functional, cell-based; summary of the method: as §2
[12] = tested on: MDA-MB-468; test: Antiproliferation activity against human MDA-MB-468 cells assessed as reduction in cell viability incubated for 72 hr by MTT assay; type: functional, cell-based; conditions: MDA-MB-468, 72 h; summary of the method: as §2
[13] = tested on: MDA-MB-468; test: Induction of apoptosis in human MDA-MB-468 cells assessed as early apoptotic cells at 14 uM incubated for 48 hrs by annexin-V-FITC staining based flow cytometric method (reference value: 2.00 %); type: functional
[14] = tested on: MDA-MB-231; test: Induction of cell cycle arrest in human MDA-MB-231 cells assessed as cell accumulation at G0/G1 phase incubated for 48 hrs by propidium iodide staining-based flow cytometric analysis; type: functional
[15] = Acute toxicity in Kunming mouse assessed as mortality at 3453 mg/kg, ig observed for 14 days relative to control; type: organism-based; conditions: in vivo, po, read-out: Activity
Summary of the method: (§3)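 Kunming mice, groups of 5 female and 5 male per dose, dosed once by gavage at graded doses; mortality recorded over 14 days as dead/treated and percent. LD50 derived by improved Karber's method: LD50 = lg^-1[xm − i(ΣP − 0.5)], xm log of maximal dose, i log ratio of neighbouring doses; 95% confidence intervals given.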

[16] = tested on: MDA-MB-468; test: Induction of cell cycle arrest in human MDA-MB-468 cells assessed as cell accumulation at G2/M phase at 56 uM incubated for 48 hrs by propidium iodide staining-based flow cytometric analysis (reference value: 26.66 %); type: functional; summary of the method: as §1
[17] = target: Protein smoothened (Homo sapiens, UniProt Q99835); test: Binding affinity to recombinant human Smo receptor assessed as maximum response at equilibrium by SPR analysis
Protein smoothened, sequence (Q99835 whole entry): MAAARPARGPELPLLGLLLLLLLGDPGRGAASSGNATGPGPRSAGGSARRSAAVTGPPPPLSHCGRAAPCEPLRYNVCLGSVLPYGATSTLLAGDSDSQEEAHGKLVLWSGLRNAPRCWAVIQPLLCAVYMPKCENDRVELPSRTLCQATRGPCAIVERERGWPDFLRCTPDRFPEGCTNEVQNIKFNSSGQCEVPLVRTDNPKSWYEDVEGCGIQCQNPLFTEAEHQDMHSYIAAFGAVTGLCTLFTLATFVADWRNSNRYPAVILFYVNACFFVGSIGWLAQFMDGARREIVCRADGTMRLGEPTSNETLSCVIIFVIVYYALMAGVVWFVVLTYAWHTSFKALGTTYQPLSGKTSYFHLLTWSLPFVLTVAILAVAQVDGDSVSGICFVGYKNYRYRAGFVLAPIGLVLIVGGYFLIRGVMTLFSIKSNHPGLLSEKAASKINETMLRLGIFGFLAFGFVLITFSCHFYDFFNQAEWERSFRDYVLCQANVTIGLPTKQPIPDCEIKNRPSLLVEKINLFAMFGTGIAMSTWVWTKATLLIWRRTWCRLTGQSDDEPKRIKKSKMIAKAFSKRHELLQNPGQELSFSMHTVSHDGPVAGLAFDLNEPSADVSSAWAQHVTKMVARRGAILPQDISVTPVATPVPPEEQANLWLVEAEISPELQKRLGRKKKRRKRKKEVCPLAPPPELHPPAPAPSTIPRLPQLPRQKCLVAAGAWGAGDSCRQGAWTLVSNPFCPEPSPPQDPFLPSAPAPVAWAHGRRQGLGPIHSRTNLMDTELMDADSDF
Summary of the method: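 Surface plasmon resonance with recombinant Smo protein, run in PBS at a flow rate of 2 μL/s and 4 °C. Analytes were injected at 2.5, 5 and 10 μM. The chip was regenerated with 0.5% SDS:glycine-HCl pH 2.0 (1:1). ka, kd, Rmax, KA and KD came from a global fit of the sensorgrams.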

[18] = Acute toxicity in Kunming mouse assessed as mortality at 3008 mg/kg, ig observed for 14 days relative to control; type: organism-based; conditions: in vivo, po, read-out: Activity; summary of the method: as §3
[19] = tested on: MDA-MB-468; test: Induction of cell cycle arrest in human MDA-MB-468 cells assessed as cell accumulation at G2/M phase at 14 uM incubated for 48 hrs by propidium iodide staining-based flow cytometric analysis (reference value: 26.66 %); type: functional; summary of the method: as §1
[20] = tested on: MDA-MB-468; test: Induction of apoptosis in human MDA-MB-468 cells assessed as necrotic cells at 56 uM incubated for 48 hrs by annexin-V-FITC staining based flow cytometric method (reference value: 1.52 %); type: functional
[21] = tested on: MDA-MB-468; test: Induction of apoptosis in human MDA-MB-468 cells assessed as late apoptotic cells at 28 uM incubated for 48 hrs by annexin-V-FITC staining based flow cytometric method (reference value: 0.99 %); type: functional
[22] = tested on: MDA-MB-468; test: Induction of apoptosis in human MDA-MB-468 cells assessed as late apoptotic cells at 14 uM incubated for 48 hrs by annexin-V-FITC staining based flow cytometric method (reference value: 0.99 %); type: functional
[23] = tested on: MDA-MB-468; test: Induction of apoptosis in human MDA-MB-468 cells assessed as decrease in Bcl2 protein expression level incubated for 1 hr by Western blot analysis; type: functional, cell-based
[24] = tested on: MDA-MB-468; test: Induction of apoptosis in human MDA-MB-468 cells assessed as early apoptotic cells at 56 uM incubated for 48 hrs by annexin-V-FITC staining based flow cytometric method (reference value: 2.00 %); type: functional
[25] = tested on: U-251; test: Antiproliferation activity against human U251 cells assessed as reduction in cell viability incubated for 72 hrs by MTT assay; type: functional, cell-based; conditions: U-251, 72 h; summary of the method: as §2
[26] = tested on: MDA-MB-468; test: Induction of apoptosis in human MDA-MB-468 cells assessed as increase in apoptosis incubated for 48 hrs by annexin-V-FITC/PI staining based flow cytometric method; type: functional, cell-based

**Q.** Which results are given for `O=C(Nc1ccc(Cl)c(-c2nnc3c(Cl)cccn23)c1)c1ccc(Cl)nc1Cl`?
**A.** Activity [1]: 45%; inhibition [2]: Active; pIC50 [3]: 4.53; Activity [4]: Active; pIC50 [5]: 4.37; Activity [6]: Non-Toxic; Activity [7]: 30.69%; Activity [8]: Active; Activity [9]: 24.1%; Activity [10]: Active; pIC50 [11]: 4.18; pIC50 [12]: 4.54; Activity [13]: 8.63%; Activity [14]: Dose-dependent effect; mortality at 336 h [15]: 30%; Activity [16]: 42.57%; Rmax [17]: 90.5 RU; mortality at 336 h [18]: 10%; Activity [19]: 86%; Activity [20]: 9.06%; Activity [21]: 14.6%; Activity [22]: 7.15%; Activity [23]: Active; Activity [24]: 6.53%; pIC50 [25]: 4.07; Activity [26]: Dose-dependent effect
